Our source for the Ki and IC50 values is ChEMBL document CHEMBL1155007, “Synthesis and monoamine transporter binding properties of 2beta-[3'-(substituted benzyl)isoxazol-5-yl]- and 2beta-[3'-methyl-4'-(substituted phenyl)isoxazol-5-yl]-3beta-(substituted phenyl)tropanes” (Bioorg Med Chem, 2008).

Assay [1] concerns the target Sodium-dependent noradrenaline transporter (Homo sapiens, UniProt P23975). Kind of assay: Displacement of [3H]nisoxetine from NET.
The target of assay [2] is Sodium-dependent dopamine transporter (Homo sapiens, UniProt Q01959). The assay is described as follows: Displacement of [3H]WIN-35428 from DAT. In short, it runs like this: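 Competitive radioligand binding at the dopamine transporter, with 0.5 nM [3H]WIN35,428 as the final radioligand concentration. Compounds were tested as HCl salts. Values are means ± standard error of three or four experiments, each run in duplicate.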
Sequence of Sodium-dependent dopamine transporter (Q01959 whole entry): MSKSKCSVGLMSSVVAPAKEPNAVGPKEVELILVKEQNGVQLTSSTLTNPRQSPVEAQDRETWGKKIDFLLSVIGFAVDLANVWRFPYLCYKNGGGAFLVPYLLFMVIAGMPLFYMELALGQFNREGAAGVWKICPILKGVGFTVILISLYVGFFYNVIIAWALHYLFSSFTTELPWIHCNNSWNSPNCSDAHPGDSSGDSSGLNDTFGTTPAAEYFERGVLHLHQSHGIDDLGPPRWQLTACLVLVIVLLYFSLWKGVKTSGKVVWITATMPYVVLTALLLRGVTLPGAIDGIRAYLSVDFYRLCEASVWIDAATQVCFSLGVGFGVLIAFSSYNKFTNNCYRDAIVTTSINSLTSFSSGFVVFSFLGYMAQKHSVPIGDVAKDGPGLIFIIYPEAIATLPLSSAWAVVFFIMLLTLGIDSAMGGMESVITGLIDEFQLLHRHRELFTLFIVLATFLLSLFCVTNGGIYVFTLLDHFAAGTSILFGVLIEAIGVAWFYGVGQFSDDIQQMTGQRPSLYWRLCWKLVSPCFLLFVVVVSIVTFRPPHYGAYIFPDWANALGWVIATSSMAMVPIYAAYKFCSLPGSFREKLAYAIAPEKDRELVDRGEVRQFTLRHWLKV
(In a radioligand displacement assay an active substance lowers the binding of a labelled ligand.)

Assay [3] addresses Sodium-dependent serotonin transporter (Homo sapiens, UniProt P31645). The assay is described as follows: Displacement of [3H]paroxetine from 5HTT. An outline of the steps: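 Competitive radioligand binding at the serotonin transporter, with 0.2 nM [3H]paroxetine as the final radioligand concentration. Compounds were tested as HCl salts. Values are means ± standard error of three or four experiments, each run in duplicate.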

pIC50, pKi: −log10 of the molar value.

Sequence of Sodium-dependent noradrenaline transporter (P23975 whole entry): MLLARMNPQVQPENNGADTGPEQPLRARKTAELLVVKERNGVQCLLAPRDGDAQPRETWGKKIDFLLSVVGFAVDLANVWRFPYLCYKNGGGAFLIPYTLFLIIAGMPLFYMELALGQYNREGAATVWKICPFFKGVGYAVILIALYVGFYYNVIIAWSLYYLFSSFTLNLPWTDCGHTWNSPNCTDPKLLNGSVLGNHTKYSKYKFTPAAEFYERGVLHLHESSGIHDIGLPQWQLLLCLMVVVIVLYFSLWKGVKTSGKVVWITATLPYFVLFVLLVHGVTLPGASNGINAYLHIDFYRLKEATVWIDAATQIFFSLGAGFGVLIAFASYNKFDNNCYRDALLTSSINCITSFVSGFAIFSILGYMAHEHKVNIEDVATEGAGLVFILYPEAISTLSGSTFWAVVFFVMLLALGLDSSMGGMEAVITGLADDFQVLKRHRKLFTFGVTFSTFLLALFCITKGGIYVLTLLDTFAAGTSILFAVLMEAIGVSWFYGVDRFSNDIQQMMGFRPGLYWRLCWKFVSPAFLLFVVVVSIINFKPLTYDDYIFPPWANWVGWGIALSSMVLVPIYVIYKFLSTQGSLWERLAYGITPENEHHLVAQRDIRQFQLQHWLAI
Sequence of Sodium-dependent serotonin transporter (P31645 whole entry): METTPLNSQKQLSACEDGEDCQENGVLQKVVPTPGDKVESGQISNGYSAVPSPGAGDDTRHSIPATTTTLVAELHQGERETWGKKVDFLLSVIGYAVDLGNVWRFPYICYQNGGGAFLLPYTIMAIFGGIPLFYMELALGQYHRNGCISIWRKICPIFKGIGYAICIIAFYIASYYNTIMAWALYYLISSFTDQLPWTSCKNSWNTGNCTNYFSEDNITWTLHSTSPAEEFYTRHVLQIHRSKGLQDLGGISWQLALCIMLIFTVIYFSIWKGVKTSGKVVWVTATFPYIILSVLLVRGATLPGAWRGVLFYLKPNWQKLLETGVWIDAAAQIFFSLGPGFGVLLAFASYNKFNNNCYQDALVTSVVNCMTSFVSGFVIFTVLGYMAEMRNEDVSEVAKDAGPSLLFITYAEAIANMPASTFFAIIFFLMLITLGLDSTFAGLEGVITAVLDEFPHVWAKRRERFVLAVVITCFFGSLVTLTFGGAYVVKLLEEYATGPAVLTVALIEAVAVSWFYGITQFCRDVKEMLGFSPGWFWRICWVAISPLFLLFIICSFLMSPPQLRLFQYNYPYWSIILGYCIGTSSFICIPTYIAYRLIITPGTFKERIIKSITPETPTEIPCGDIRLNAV

In the case of `Cc1ccc([C@H]2CC3CCC([C@H]2c2onc(C)c2-c2ccc(F)cc2)N3C)cc1` (some centres not stated), the figures for the pKi in assay [1] and in assay [3] were 6.46 and less than 5.70, respectively. The pIC50 (usually −log10 of the IC50, conventionally taken in molar units) in assay [2] was 7.12.
The corresponding values for `Cc1ccc(-c2cc([C@@H]3C4CCC(C[C@@H]3c3ccc(Cl)cc3)N4C)on2)cc1` (some centres not stated) are 5.99, 6.28 and 8.39.
In the case of `COc1ccc(-c2c(C)noc2[C@@H]2C3CCC(C[C@@H]2c2ccc(Cl)cc2)N3C)cc1` (some centres not stated), the pKi – broadly, the Ki on a negative log10 scale, so that one unit is a factor of ten – is less than 5.70 in assay [1] and 5.74 in assay [3]. Also, in assay [2], the pIC50 was 7.09.
The corresponding values for `Cc1ccc(Cc2cc([C@@H]3C4CCC(C[C@@H]3c3ccc(Cl)cc3)N4C)on2)cc1` (some centres not stated) are 5.96, 7.37 and 7.66.
For `Cc1ccc(-c2c(C)noc2[C@@H]2C3CCC(C[C@@H]2c2ccc(Cl)cc2)N3C)cc1` (some centres not stated) the same measures were less than 5.70, 6.53 and 6.87.
The corresponding values for `Cc1ccc([C@H]2CC3CCC([C@H]2c2cc(Cc4ccc(Cl)cc4)no2)N3C)cc1` (some centres not stated) are 6.08, 7.07 and 7.65.
With `CN1C2CCC1[C@@H](c1cc(-c3ccc(F)cc3)no1)[C@@H](c1ccc(Cl)cc1)C2` (some centres not stated), the figures for the pKi in assay [1] and in assay [3] were 6.26 and 6.18, respectively. Further, in assay [2], the pIC50 is 8.73.
For `COc1ccc(-c2c(C)noc2[C@@H]2C3CCC(C[C@@H]2c2ccc(C)cc2)N3C)cc1` (some centres not stated) the same measures were 5.89, less than 5.70 and 6.92.
For `CN1C2CCC1[C@@H](c1cc(Cc3ccc(Cl)cc3)no1)[C@@H](c1ccc(Cl)cc1)C2` (some centres not stated) the same measures were 6.17, 7.10 and 7.76.
For `CN1C2CCC1[C@@H](c1cc(Cc3ccc(F)cc3)no1)[C@@H](c1ccc(Cl)cc1)C2` (some centres not stated) the same measures were 6.36, 7.14 and 8.07.
Consider `Cc1ccc([C@H]2CC3CCC([C@H]2c2onc(C)c2-c2ccc(Cl)cc2)N3C)cc1` (some centres not stated), for which the pKi in assay [1] is 6.28; in assay [3], 6.06. The same compound showed a pIC50 in assay [2] of 7.18.
As to `COc1ccc(-c2cc([C@@H]3C4CCC(C[C@@H]3c3ccc(Cl)cc3)N4C)on2)cc1` (some centres not stated), the pKi in assay [1] was 6.34; in assay [3] it was 6.27. Moreover, in assay [2], the pIC50 was 8.80.
The corresponding values for `Cc1ccc([C@H]2CC3CCC([C@H]2c2cc(-c4ccc(Cl)cc4)no2)N3C)cc1` (some centres not stated) are less than 5.70, less than 5.70 and 8.06.
The corresponding values for `COc1ccc(-c2cc([C@@H]3C4CCC(C[C@@H]3c3ccc(C)cc3)N4C)on2)cc1` (some centres not stated) are 6.34, 6.44 and 8.41.
The corresponding values for `Cc1ccc(Cc2cc([C@@H]3C4CCC(C[C@@H]3c3ccc(C)cc3)N4C)on2)cc1` (some centres not stated) are 6.11, 7.05 and 8.16.
For `Cc1ccc([C@H]2CC3CCC([C@H]2c2cc(-c4ccc(F)cc4)no2)N3C)cc1` (some centres not stated), the values for the pKi in assay [1] and in assay [3] were 6.26 and less than 5.70, respectively. The pIC50 in assay [2] was 8.19.
With `COc1ccc(Cc2cc([C@@H]3C4CCC(C[C@@H]3c3ccc(C)cc3)N4C)on2)cc1` (some centres not stated), the values for the pKi in assay [1] and in assay [3] were 6.45 and 7.39, respectively. This compound gave a pIC50 in assay [2] of 8.02.
The corresponding values for `COc1ccc(Cc2cc([C@@H]3C4CCC(C[C@@H]3c3ccc(Cl)cc3)N4C)on2)cc1` (some centres not stated) are 6.46, 7.84 and 8.21.
For `CN1C2CCC1[C@@H](c1cc(-c3ccc(Cl)cc3)no1)[C@@H](c1ccc(Cl)cc1)C2` (some centres not stated) the same measures were less than 5.70, less than 5.70 and 8.19.
For `Cc1ccc(-c2cc([C@@H]3C4CCC(C[C@@H]3c3ccc(C)cc3)N4C)on2)cc1` (some centres not stated) the same measures were less than 5.70, less than 5.70 and 7.89.
As for `Cc1ccc([C@H]2CC3CCC([C@H]2c2cc(Cc4ccc(F)cc4)no2)N3C)cc1` (some centres not stated), the values for the pKi in assay [1] and in assay [3] were 6.34 and 6.95, respectively. In assay [2], this compound gave a negative-log IC50 (pIC50) of 8.23.
The corresponding values for `Cc1noc([C@@H]2C3CCC(C[C@@H]2c2ccc(Cl)cc2)N3C)c1-c1ccc(F)cc1` (some centres not stated) are 6.33, 6.04 and 6.95.
For `Cc1ccc(-c2c(C)noc2[C@@H]2C3CCC(C[C@@H]2c2ccc(C)cc2)N3C)cc1` (some centres not stated) the same measures were less than 5.70, 6.00 and 6.76.
For `Cc1noc([C@@H]2C3CCC(C[C@@H]2c2ccc(Cl)cc2)N3C)c1-c1ccc(Cl)cc1` (some centres not stated) the same measures were 6.10, 6.41 and 7.16.
